Laboratory results taken from PMC9924077 (Cell stem cell, 2022).
Values belong to the compound of their own block, whether it stands above or below them.

What was measured:
hiPSC-CMs = assay type: cell-based, human; settings: for apparent risk in this study compared with actual clinical practice: hiPSC-CMs, Torsadogenic safety margin
DCM and HCM hiPSC-CMs = assay type: cell-based, human; settings: for asystole safety margin versus isogenic control: DCM RBM20 p.R634Q and PLN p.R14del, HCM MYBPC3 p.R943X and TPM1 p.K37E versus isogenic control hiPSC-CMs; for Torsadogenic safety margin in DCM and HCM hiPSC-CMs versus isogenic control: DCM and HCM lines versus HD.15S1 isogenic control
How it was run: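 Cells were HCM (TPM1, MYBPC3) and DCM (TNNT2, RBM20, PLN) hiPSC-CMs made by Cas9/ssODN knock-in and Sanger-verified, plus isogenic control. They were plated at 25,000/well for ≥4 days, dye-loaded with VF2.1.Cl/Hoechst for 50 min at 37°C, exposed to drug for 15 min at 37°C, and imaged at 33 Hz for 10 s. Design: 8 doses, 3 differentiation batches × 3 technical repeats. CNN arrhythmic/asystolic probability was fitted by binomial glm against log dose, with EC50 and 95% CI.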

[1] = risk of TdP arrhythmia at clinical exposures; cited from earlier work
[2] = test system: hiPSC-derived cardiomyocytes; settings: tested at concentrations exceeding 100 times the free Cmax; cited from earlier work
[3] = healthy donor hiPSC-CMs, 8 concentrations

Compound: CCCCCCCN(CC)CCCC(O)c1ccc(NS(C)(=O)=O)cc1 (stereo not drawn) [ibutilide, Ibutilide]
arrhythmia probability (CNN) versus dose (hiPSC-CMs; [3]): continuous, dose-dependent increase in arrhythmia probability
asystole safety margin versus isogenic control (DCM and HCM hiPSC-CMs): heightened propensity to cause asystole
Torsadogenic safety margin in DCM and HCM hiPSC-CMs versus isogenic control (DCM and HCM hiPSC-CMs): trended towards increased risk
CiPA TdP risk classification [1]: high

Compound: COc1ccccc1OCC(O)CN1CCN(CC(=O)Nc2c(C)cccc2C)CC1 (stereo not drawn) [ranolazine, Ranolazine]
apparent risk in this study compared with actual clinical practice (hiPSC-CMs): riskier
CiPA TdP risk classification [1]: low-no risk

Compound: CN(CCOc1ccc(NS(C)(=O)=O)cc1)CCc1ccc(NS(C)(=O)=O)cc1 [dofetilide, Dofetilide]
asystole safety margin versus isogenic control (DCM and HCM hiPSC-CMs): heightened propensity to cause asystole

Compound: Cc1nccn1CC1CCc2c(c3ccccc3n2C)C1=O (stereo not drawn) [ondansetron, Ondansetron]
CiPA TdP risk classification [1]: intermediate

Compound: CC(C)COCC(CN(Cc1ccccc1)c1ccccc1)N1CCCC1 (stereo not drawn) [bepridil, Bepridil]
response in hiPSC-derived cardiomyocytes in previous studies [2]: non-arrhythmic responses
apparent risk in this study compared with actual clinical practice (hiPSC-CMs): appeared less
CiPA TdP risk classification [1]: high-risk

Compound: Cc1cccc(C)c1OCC(C)N (stereo not drawn) [mexiletine, Mexiletine]
apparent risk in this study compared with actual clinical practice (hiPSC-CMs): riskier
CiPA TdP risk classification [1]: low-no risk

Compound: O=C(CCCN1CC=C(n2c(=O)[nH]c3ccccc32)CC1)c1ccc(F)cc1 [droperidol, Droperidol]
apparent risk in this study compared with actual clinical practice (hiPSC-CMs): riskier
asystole safety margin versus isogenic control (DCM and HCM hiPSC-CMs): heightened propensity to cause asystole
Torsadogenic safety margin in DCM and HCM hiPSC-CMs versus isogenic control (DCM and HCM hiPSC-CMs): trended towards increased risk
CiPA TdP risk classification [1]: intermediate risk

asystole (probability of asystole class, CNN) versus dose (hiPSC-CMs; [3]): dose-dependent induction of asystole
Compound: COC(=O)C1=C(C)NC(C)=C(C(=O)OC)C1c1ccccc1[N+](=O)[O-] [nifedipine, Nifedipine]
